Test [1] relates to Mus musculus. As to the kind of experiment: Tested for physostigmine lethality at a dose of 50 mg/kg after oral administration in mice. It is filed as functional. A digest of the protocol:
(§1)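 Groups of 10 CFW mice (19-26 g) given test compound in distilled water or 0.5% carboxymethylcellulose 1 h (0.5 h for hyoscine) before physostigmine 1 mg/kg ip. Tremor or death scored at 10, 20 and 60 min after physostigmine (dead at 10 min = 4, dead later = 3, marked tremor = 2, slight tremor = 1, no effect = 0). Value is percent reduction in group score versus control group.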

Test [2] deals with Muscarinic acetylcholine receptor. As to the kind of experiment: Displacement of [3H]QNB from Muscarinic acetylcholine receptor of rat brain membrane.
The subject of test [3] is Mus musculus. As to the kind of experiment: Tested for physostigmine lethality at a dose of 5 mg/kg after oral administration in mice. It is filed as functional. In a few lines:
as §1

The subject of test [4] is Mus musculus. As to the kind of experiment: Tested for physostigmine lethality at a dose of 10 mg/kg after oral administration in mice. It is filed as functional. A digest of the protocol: as §1
For test [5], the system named is Mus musculus. Kind of test: Tested for physostigmine lethality at a dose of 2.5 mg/kg after oral administration in mice. It is filed as functional. In a few lines:
as §1

Test [6] concerns Mus musculus. As to the kind of experiment: Tested for physostigmine lethality at a dose of 8 mg/kg after oral administration in mice. In kind it is functional. A digest of the protocol:
as §1

For test [7], the system named is Mus musculus. As to the kind of experiment: Tested for physostigmine lethality at a dose of 12 mg/kg after oral administration in mice. In kind it is functional. In a few lines: as §1
In test [8] the test system is Mus musculus. As to the kind of experiment: Tested for physostigmine lethality at a dose of 25 mg/kg after oral administration in mice. It is filed as functional. In a few lines: as §1
The subject of test [9] is Mus musculus. As to the kind of experiment: Tested for physostigmine lethality at a dose of 20 mg/kg after oral administration in mice. In kind it is functional. In a few lines: as §1
Test [10] relates to Mus musculus. Kind of test: Tested for physostigmine lethality at a dose of 15 mg/kg after oral administration in mice. It is filed as functional. In a few lines:
as §1

In the test with Mus musculus [1], `Cc1sc2c(c1C(C)C)C(N1CCN(C)CC1)=Nc1cc(F)ccc1N2` registered a Protection of 35%. In test [2], this compound came in with an IC50 of 64 nM.
For `Cc1csc2c1C(N1CCN(C)CC1)=Nc1cc(F)ccc1N2`, the Protection in the test on Mus musculus [3] is 65%; with Mus musculus [4] it was 67%; in the test with Mus musculus [5] it was 5%. The same compound had an IC50 in [2] of 101 nM.
For `CCc1cc2c(s1)Nc1ccc(F)cc1N=C2N1CCN(C)CC1`, the Protection is recorded as 18% with Mus musculus [6], 33% in the test on Mus musculus [4] and 75% in the test on Mus musculus [7]. The same compound came in with an IC50 in test [2] of 116 nM.
`CN1CCN(C2=Nc3cc(F)ccc3Nc3sc4c(c32)CCCC4)CC1`: the Protection in the test on Mus musculus [3] worked out at 46%; in the test on Mus musculus [4], 46%; with Mus musculus [8], 71%. In addition, the IC50 in test [2] was 34 nM.
Regarding `CCc1c(C)sc2c1C(N1CCN(C)CC1)=Nc1cc(F)ccc1N2`, the Protection in the test with Mus musculus [9] is 53%; with Mus musculus [3], 60%; with Mus musculus [4], 75%. The compound also showed an IC50 in test [2] of 26 nM.
Consider `Cc1sc2c(c1C)C(N1CCN(C)CC1)=Nc1cc(F)ccc1N2`, for which the Protection in the test with Mus musculus [3] is given as 33%; with Mus musculus [4], 74%; in the test with Mus musculus [5] it was 5%. The compound also gave a 50% inhibitory concentration (IC50) in test [2] of 9 nM.
The compound `CCc1cc2c(s1)Nc1ccc(F)cc1N=C2N1CC(C)N(C)C(C)C1` (configuration not stated) yielded a Protection with Mus musculus [1] of 24%. For the same compound, in test [2], the 50% inhibitory concentration (IC50) stood at 258 nM.
For the compound `CCc1cc2c(s1)Nc1ccc(F)cc1N=C2N1CCN(C)C(C)C1` (configuration not stated), the Protection worked out at 42% in the test with Mus musculus [9] and 17% with Mus musculus [4]. In addition, the half-inhibitory concentration (IC50) in [2] turned out to be 97 nM.
On to `CC(C)c1csc2c1C(N1CCN(C)CC1)=Nc1cc(F)ccc1N2`, for which the Protection in the test on Mus musculus [1] is on record as 35%. In test [2], the IC50 was found to be 26 nM.
With `CN1CCN(C2=Nc3cc(F)ccc3Nc3sccc32)CC1`, in [2], the IC50 was 574 nM.
On the same count and under the same terms, the result for `CCc1cc2c(s1)Nc1ccc(F)cc1N=C2N1CC(C)N(C)CC1C` (configuration not stated) reads 247 nM.
For the compound `CN1CCN(C2=Nc3cc(Cl)ccc3Nc3ccccc32)CC1` [CLOZAPINE], the Protection with Mus musculus [10] was 53%.
Consider `Cc1cc2c(s1)Nc1ccc(F)cc1N=C2N1CCN(C)CC1` [FLUMEZAPINE], for which the Protection with Mus musculus [3] is on record as 64%; in the test on Mus musculus [4], 75%; in the test on Mus musculus [5], 50%. In test [2], this compound showed an IC50 of 74 nM.
For the compound `O=C(CCCN1CCC(O)(c2ccc(Cl)cc2)CC1)c1ccc(F)cc1` [HALOPERIDOL], in the test on Mus musculus [3], the Protection is given as 0%.
